Experimental data from ChEMBL document CHEMBL1125750, “Dual antagonists of platelet activating factor and histamine. Identification of structural requirements for dual activity of N-Acyl-4-(5,6-dihydro-11H-benzo [5,6]cyclohepta-[1,2-b]pyridin-11-ylidene)piperidines” (J Med Chem, 1991).
pKi: −log10 of the molar value.

Columns and labels:
Histamine H1 receptor = Histamine H1 receptor (Rattus norvegicus, UniProt P31390); assay: Binding affinity to histamine H1 receptor in rat brain membranes was evaluated using [3H]-pyrilamine as radioligand; assay type: cell membranes
Sequence of Histamine H1 receptor (P31390 whole entry): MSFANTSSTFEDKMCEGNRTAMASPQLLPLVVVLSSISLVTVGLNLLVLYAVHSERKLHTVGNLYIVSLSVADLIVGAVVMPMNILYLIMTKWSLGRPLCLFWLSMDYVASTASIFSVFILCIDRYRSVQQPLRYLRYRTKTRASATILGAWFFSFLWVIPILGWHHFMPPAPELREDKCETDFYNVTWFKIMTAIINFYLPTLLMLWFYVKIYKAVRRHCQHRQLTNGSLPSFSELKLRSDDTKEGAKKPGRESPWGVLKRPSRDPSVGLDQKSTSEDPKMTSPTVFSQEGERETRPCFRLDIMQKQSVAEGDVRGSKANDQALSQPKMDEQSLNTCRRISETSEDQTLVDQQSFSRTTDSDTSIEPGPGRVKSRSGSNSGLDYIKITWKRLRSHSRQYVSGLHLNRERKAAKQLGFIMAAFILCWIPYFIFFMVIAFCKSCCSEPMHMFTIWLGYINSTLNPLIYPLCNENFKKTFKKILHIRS

Cavia porcellus [1] = assay: Compound tested for inhibition of guinea pig bronchospasm at a peroral dose of 10 mg/Kg and after 2 hr followed by iv challenge with 0.4 ug/Kg of PAF; assay type: functional, Bronchiole
Cavia porcellus [2] = assay: Compound tested for its %inhibition of guinea pig bronchospasm at a peroral dose of 10 mg/Kg and after 2 hr followed by iv challenge with 10 ug/Kg of histamine
Cavia porcellus [3] = assay: as above; remark: listed apart in the source
Cavia porcellus [4] = assay: Compound tested for its %inhibition of guinea pig bronchospasm at a peroral dose of 3 mg/Kg and after 2 hr followed by iv challenge with 0.4 ug/Kg of histamine
[5] = %inhibition of guinea pig bronchospasm at a peroral dose of 10 mg/kg and after 2 hr followed by iv challenge with 0.4 micro g/kg of PAF; assay type: functional; details: Cavia porcellus, Bronchiole, route oral
Outline: (§1)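 Compound given orally 2 h before an iv PAF challenge at 0.4 µg/kg. Values are reported as mean ± standard error of the mean unless noted otherwise, with N animals per determination.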

Cavia porcellus [6] = assay: Compound tested for its %inhibition of guinea pig bronchospasm at a peroral dose of 10 mg/kg and after 2 hr followed by iv challenge with 0.4 micro g/kg of PAF.; assay type: functional; details: Bronchiole, route oral; outline: as §1
Cavia porcellus [7] = assay: Compound tested for its %inhibition of guinea pig bronchospasm at a peroral dose of 10 mg/kg and after 2 hr followed by iv challenge with 0.4 micro g/kg of histamine.; assay type: functional; details: Bronchiole, route oral

Compound | pKi (Histamine H1 receptor) | further results
CCC(=O)N1CCC(=C2c3ccc(Cl)cc3CCc3cccnc32)CC1 | 7.32 | –
CC(=O)N(C)CC/C=C1\c2ccc(Cl)cc2CCc2cccnc21 | 6.54 | –
COc1ccc2c(c1)CCc1cccnc1C2=C1CCN(C(C)=O)CC1 | 5.80 | –
CC(=O)N1CCC(=C2c3cc(Cl)c(Cl)cc3CCc3cccnc32)CC1 | 5.51 | –
CC(=O)N1CCC(=C2c3ccccc3CCc3cccnc32)CC1 | 5.70 | Inhibition (Cavia porcellus [1]): 44%; Inhibition (Cavia porcellus [2]): 96%
CC(=O)N1CCC(=C(c2ccc(Cl)cc2)c2ccccn2)CC1 | < 5.20 | –
O=C(c1ccccc1)N1CCC(=C2c3ccc(Cl)cc3CCc3cccnc32)CC1 | 6.72 | –
CC(=O)N(C)CC/C=C1/c2ccc(Cl)cc2CCc2cccnc21 | 6.07 | –
CC(=O)N1CCC(=C2c3ccc(Br)cc3CCc3cccnc32)CC1 | – | Inhibition (Cavia porcellus [3]): 99%
CC(=O)N1CCC(=C2c3ccc(C)cc3CCc3cccnc32)CC1 | 6.72 | –
CC(=O)N1CCC(=C2c3cc(F)ccc3CCc3cccnc32)CC1 | 5.54 | –
O=CN1CCC(=C2c3ccc(Cl)cc3CCc3cccnc32)CC1 | 7.68 | –
CCCC(=O)N1CCC(=C2c3ccc(Cl)cc3CCc3cccnc32)CC1 | 7.29 | –
CC(=O)N1CCC(=C2c3cc(Cl)ccc3CCc3cccnc32)CC1 | 5.82 | –
CC(=O)N1CCC(=C2c3ccccc3CCc3ccccc32)CC1 | 5.30 | –
CC(=O)C1CCC(=C2c3ccc(Cl)cc3CCc3cccnc32)CC1 (stereo not given) | 5.92 | –
CC(C)(C)C(=O)N1CCC(=C2c3ccc(Cl)cc3CCc3cccnc32)CC1 | 7.09 | –
CC(=O)N1CCC(=C2c3cc(F)c(F)cc3CCc3cccnc32)CC1 | 5.00 | Inhibition (Cavia porcellus [2]): 0%
CC(=O)N1CCC(=C2c3ccc(F)cc3CCc3cccnc32)CC1 | 6.14 | Inhibition (Cavia porcellus [4]): 79%
CC(=O)N1CCC(=C2c3ccc(O)cc3CCc3cccnc32)CC1 | < 5.20 | –
Cc1nnc2n1-c1sc(CCC(=O)N3CCOCC3)cc1C(c1ccccc1Cl)=NC2 [APAFANT] | – | inhibition in vivo at 10 mg/kg [5]: 99%; inhibition in vivo at 10 mg/kg (Cavia porcellus [6]): 60%; inhibition in vivo at 10 mg/kg (Cavia porcellus [7]): 7%
CN1CCC(=C2c3ccccc3CCc3cccnc32)CC1 [AZATADINE] | 8.41 | –
CC(=O)N1CCC(=C2c3ccc(Cl)cc3CCc3cccnc32)CC1 [SCH-37370] | 6.49 | Inhibition (Cavia porcellus [3]): 99%
